# Data reported in ChEMBL document CHEMBL5678805, “Intermittent administration of MEK inhibitor GDC-0973 plus PI3K inhibitor GDC-0941 triggers robust apoptosis and tumor growth inhibition” (Cancer Res, 2012).
# Active and inactive are the calls of the source. The rule behind the calls is not given here.
# What was measured:
# [1] = test system: A2058; experiment: Antitumor activity against human A2058 cells xenografted in mouse assessed as tumor growth inhibition at 20 mg/kg, po administered every third day for 21 days; assay type: functional; conditions: A2058, 504 h, time 21 day, read-out: TGI
# Method in brief: (§1)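 Human tumor xenografts in mice. Drugs given orally, as single agents or combined with the PI3K inhibitor. Schedules were daily (QD) or every third day (Q3D) over 21 days. Tumor volume was measured by caliper as (L×W×W)/2. %TGI = 100×[1 − AUC(treatment/d)/AUC(vehicle/d)] from fitted growth curves, with group means. Tumor lysates were immunoblotted for pS6.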
# [2] = test system: Malme-3M; experiment: Antiproliferative activity against human Malme-3M cells assessed reduction in cell viability incubated for 4 days in presence of 4-(2-(1H-indazol-4-yl)-6-((4-(methylsulfonyl)piperazin-1-yl)methyl)thieno[3,2-d]pyrimidin-4-yl)morpholine by celltiter-glo assay; assay type: functional; conditions: time 4 day
# Method in brief: (§2)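 4-day CellTiter-Glo viability read-out on melanoma lines, cells exposed to increasing concentrations of each inhibitor alone and in combination.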
# [3] = biological target: Proto-oncogene tyrosine-protein kinase Src (Homo sapiens, UniProt P12931); experiment: Inhibition of SRC (unknown origin)
# Sequence of Proto-oncogene tyrosine-protein kinase Src (P12931 2-536 limits assumed): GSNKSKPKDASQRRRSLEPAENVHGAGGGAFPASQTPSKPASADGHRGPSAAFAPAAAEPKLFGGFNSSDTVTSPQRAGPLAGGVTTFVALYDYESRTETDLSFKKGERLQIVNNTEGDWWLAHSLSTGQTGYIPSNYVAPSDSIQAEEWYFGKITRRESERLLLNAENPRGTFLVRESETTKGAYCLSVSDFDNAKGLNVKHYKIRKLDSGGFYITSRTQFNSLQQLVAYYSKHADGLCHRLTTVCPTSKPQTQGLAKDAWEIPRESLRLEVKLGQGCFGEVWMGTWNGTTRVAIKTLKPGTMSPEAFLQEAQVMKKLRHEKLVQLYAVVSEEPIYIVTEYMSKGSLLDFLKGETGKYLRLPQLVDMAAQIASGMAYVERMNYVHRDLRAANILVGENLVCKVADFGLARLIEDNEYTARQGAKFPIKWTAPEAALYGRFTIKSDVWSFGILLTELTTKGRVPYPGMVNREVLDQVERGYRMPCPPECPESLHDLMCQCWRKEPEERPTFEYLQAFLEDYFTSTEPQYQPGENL
# [4] = test system: C32; experiment: Antiproliferative activity against human C32 cells assessed reduction in cell viability incubated for 4 days in presence of 4-(2-(1H-indazol-4-yl)-6-((4-(methylsulfonyl)piperazin-1-yl)methyl)thieno[3,2-d]pyrimidin-4-yl)morpholine by celltiter-glo assay; assay type: functional; conditions: time 4 day; method in brief: as §2
# [5] = test system: A2058; experiment: Antitumor activity against human A2058 cells harboring BRAF V600E/PTEN deletion mutant xenografted in mouse assessed as decrease in tumor volume at 10 mg/kg, po administered once weekly for 21 days in presence of GDC-0980 by digital calipers analysis; assay type: functional, organism-based; conditions: time 21.0 day
# [6] = test system: DLD-1; experiment: Antitumor activity against human DLD-1 cells xenografted in mouse assessed as tumor growth inhibition at 3 mg/kg, po administered once a day for 21 days in presence of 4-(2-(1H-indazol-4-yl)-6-((4-(methylsulfonyl)piperazin-1-yl)methyl)thieno[3,2-d]pyrimidin-4-yl)morpholine; assay type: functional; conditions: DLD-1, 504 h, time 21 day, read-out: TGI; method in brief: as §1
# [7] = biological target: Vascular endothelial growth factor receptor 2 (Homo sapiens, UniProt P35968); experiment: Inhibition of KDR (unknown origin)
# Sequence of Vascular endothelial growth factor receptor 2 (P35968 whole entry): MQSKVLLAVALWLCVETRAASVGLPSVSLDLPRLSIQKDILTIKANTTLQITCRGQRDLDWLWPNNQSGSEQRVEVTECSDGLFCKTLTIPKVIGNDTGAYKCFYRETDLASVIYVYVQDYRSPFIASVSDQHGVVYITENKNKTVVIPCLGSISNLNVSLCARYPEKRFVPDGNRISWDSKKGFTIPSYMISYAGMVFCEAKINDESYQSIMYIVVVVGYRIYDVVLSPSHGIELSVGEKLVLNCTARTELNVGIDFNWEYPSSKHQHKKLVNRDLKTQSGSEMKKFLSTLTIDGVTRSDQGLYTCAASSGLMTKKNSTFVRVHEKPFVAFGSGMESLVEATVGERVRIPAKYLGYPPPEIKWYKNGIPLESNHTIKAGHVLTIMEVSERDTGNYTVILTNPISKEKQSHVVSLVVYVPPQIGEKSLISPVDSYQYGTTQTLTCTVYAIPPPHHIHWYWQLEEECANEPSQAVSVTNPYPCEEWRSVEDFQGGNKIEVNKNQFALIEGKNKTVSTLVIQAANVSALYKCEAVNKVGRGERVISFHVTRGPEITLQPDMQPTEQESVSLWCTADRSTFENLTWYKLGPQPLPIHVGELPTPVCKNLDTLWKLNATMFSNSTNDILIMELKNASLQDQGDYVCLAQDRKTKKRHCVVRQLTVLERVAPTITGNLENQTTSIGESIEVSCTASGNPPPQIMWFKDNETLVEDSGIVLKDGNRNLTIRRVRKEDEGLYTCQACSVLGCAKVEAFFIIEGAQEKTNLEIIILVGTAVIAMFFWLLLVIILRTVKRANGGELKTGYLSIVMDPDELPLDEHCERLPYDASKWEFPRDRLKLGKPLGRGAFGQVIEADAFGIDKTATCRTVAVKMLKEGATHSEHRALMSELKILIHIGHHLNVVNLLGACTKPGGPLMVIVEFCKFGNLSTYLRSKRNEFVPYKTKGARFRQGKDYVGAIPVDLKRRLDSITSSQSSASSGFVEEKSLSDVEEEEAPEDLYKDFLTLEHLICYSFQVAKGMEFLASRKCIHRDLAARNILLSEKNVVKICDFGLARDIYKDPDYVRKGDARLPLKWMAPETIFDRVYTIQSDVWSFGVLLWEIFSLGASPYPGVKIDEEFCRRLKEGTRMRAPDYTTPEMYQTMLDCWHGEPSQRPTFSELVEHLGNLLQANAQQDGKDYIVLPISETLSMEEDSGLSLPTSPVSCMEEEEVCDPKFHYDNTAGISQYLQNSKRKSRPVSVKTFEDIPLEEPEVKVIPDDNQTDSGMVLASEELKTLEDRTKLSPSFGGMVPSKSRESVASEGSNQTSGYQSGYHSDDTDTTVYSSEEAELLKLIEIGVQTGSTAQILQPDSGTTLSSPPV
# [8] = biological target: Death-associated protein kinase 1 (Homo sapiens, UniProt P53355); experiment: Inhibition of DAPK1 (unknown origin)
# [9] = biological target: Serine/threonine-protein kinase 10 (Homo sapiens, UniProt O94804); experiment: Inhibition of LOK (unknown origin)
# Sequence of Serine/threonine-protein kinase 10 (O94804 whole entry): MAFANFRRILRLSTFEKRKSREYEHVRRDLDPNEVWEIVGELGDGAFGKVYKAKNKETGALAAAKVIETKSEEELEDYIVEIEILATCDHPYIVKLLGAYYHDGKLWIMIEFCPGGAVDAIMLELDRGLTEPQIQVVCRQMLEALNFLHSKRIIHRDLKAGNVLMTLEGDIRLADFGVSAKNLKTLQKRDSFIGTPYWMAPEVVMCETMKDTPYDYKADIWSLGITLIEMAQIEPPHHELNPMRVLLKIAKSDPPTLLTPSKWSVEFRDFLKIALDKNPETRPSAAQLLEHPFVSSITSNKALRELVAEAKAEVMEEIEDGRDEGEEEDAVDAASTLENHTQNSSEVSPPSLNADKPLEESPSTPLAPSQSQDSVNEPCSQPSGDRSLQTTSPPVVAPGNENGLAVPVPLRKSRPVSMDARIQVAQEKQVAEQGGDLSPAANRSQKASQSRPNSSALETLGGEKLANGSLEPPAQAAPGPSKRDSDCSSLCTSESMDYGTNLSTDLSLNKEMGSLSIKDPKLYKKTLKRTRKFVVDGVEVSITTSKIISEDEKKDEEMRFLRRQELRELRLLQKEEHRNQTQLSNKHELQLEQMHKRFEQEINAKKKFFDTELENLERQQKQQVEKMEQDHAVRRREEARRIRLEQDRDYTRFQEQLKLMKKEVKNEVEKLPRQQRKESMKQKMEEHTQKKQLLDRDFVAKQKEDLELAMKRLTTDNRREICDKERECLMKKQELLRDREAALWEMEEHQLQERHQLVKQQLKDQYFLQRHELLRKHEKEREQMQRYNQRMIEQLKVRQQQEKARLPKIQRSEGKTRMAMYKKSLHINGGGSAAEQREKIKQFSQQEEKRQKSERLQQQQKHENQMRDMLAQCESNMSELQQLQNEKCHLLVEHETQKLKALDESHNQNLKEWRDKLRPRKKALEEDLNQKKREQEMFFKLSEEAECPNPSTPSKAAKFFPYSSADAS
# [10] = test system: NCI-H2122; experiment: Antitumor activity against human NCI-H2122 cells xenografted in mouse assessed as tumor growth inhibition at 5 mg/kg, po administered once a day for 21 days in presence of 4-(2-(1H-indazol-4-yl)-6-((4-(methylsulfonyl)piperazin-1-yl)methyl)thieno[3,2-d]pyrimidin-4-yl)morpholine; assay type: functional; conditions: NCI-H2122, 504 h, time 21 day, read-out: TGI
# Method in brief: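 Mice bearing NCI-H2122 xenografts were given MEK inhibitor, PI3K inhibitor, or both, orally once daily for 21 consecutive days at the doses labeled. Caliper tumor volumes were calculated as (L×W×W)/2. %TGI was derived from the AUC of the fitted growth curve per day relative to vehicle.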
# [11] = test system: 888-mel; experiment: Inhibition of PI3K/MEK signaling pathway in human 888-mel cells assessed as decrease in AKT phosphorylation by incubated for 24 hrs by Western blot analysis; assay type: cell-based
# [12] = biological target: Homeodomain-interacting protein kinase 1 (Homo sapiens, UniProt Q86Z02); experiment: Inhibition of HIPK1 (unknown origin)
# [13] = test system: 888-mel; experiment: Induction of apoptosis in human 888-mel cells assessed as increase in cleaved PARP level incubated for 24 hrs in presence of 4-(2-(1H-indazol-4-yl)-6-((4-(methylsulfonyl)piperazin-1-yl)methyl)thieno[3,2-d]pyrimidin-4-yl)morpholine by immunoblotting analysis; assay type: functional, cell-based
# [14] = biological target: Dual specificity mitogen-activated protein kinase kinase 4 (Homo sapiens, UniProt P45985); experiment: Inhibition of MKK4 (unknown origin)
# Sequence of Dual specificity mitogen-activated protein kinase kinase 4 (P45985 whole entry): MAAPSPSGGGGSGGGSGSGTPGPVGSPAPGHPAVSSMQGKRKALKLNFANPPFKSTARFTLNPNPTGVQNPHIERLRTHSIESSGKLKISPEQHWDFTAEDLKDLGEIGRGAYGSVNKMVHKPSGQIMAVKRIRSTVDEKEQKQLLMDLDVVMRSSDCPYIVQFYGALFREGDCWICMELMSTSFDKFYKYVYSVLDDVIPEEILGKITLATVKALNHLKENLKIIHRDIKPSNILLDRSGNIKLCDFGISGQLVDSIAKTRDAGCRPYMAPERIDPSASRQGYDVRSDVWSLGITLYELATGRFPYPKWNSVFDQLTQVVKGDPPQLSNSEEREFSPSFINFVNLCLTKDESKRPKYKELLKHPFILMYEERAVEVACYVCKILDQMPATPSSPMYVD
# [15] = biological target: Tyrosine-protein kinase BTK (Homo sapiens, UniProt Q06187); experiment: Inhibition of Btk (unknown origin)
# [16] = test system: NCI-H441; experiment: Antitumor activity against human NCI-H441 cells harboring KRAS G12V/TP53 R158L/MET high mutant xenografted in mouse assessed as tumor growth inhibition at 5 mg/kg, po; assay type: functional; conditions: read-out: TGI
# Method in brief: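 Human tumor xenografts in mice were dosed orally at the indicated mg/kg. Tumor volume was measured with calipers as (L×W×W)/2. %TGI = 100 × [1 − (AUC treatment/d)/(AUC vehicle/d)], using the area under the fitted tumor-growth curve per day for each dose group relative to vehicle.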
# [17] = test system: A2058; experiment: Antitumor activity against human A2058 cells xenografted in mouse assessed as tumor growth inhibition at 6 mg/kg, po administered once a day for 21 days; assay type: functional; conditions: A2058, 504 h, time 21 day, read-out: TGI; method in brief: as §1
# [18] = biological target: Protein kinase C beta type (Homo sapiens, UniProt P05771); experiment: Inhibition of PKCbeta2 (unknown origin)
# Sequence of Protein kinase C beta type (P05771 whole entry): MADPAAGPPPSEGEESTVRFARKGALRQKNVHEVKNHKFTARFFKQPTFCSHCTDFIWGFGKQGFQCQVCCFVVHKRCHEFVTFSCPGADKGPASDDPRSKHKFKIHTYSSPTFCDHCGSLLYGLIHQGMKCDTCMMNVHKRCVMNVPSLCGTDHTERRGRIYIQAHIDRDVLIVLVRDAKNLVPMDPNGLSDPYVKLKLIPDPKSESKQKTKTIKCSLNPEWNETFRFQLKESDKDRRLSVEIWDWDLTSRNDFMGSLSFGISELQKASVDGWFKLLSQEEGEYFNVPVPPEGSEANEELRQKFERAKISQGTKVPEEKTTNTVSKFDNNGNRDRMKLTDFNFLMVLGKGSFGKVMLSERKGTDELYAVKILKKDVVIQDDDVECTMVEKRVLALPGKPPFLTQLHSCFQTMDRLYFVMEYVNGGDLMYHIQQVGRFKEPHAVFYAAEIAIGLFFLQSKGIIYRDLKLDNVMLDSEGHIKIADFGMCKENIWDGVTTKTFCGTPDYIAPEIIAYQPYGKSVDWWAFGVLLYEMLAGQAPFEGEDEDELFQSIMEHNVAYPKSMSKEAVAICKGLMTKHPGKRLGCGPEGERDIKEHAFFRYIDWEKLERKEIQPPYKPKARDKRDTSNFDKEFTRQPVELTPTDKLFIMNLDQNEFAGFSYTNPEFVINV
# [19] = test system: A2058; experiment: Antitumor activity against human A2058 cells harboring BRAF V600E/PTEN deletion mutant xenografted in mouse assessed as suppression of S6 phosphorylation at 15 mg/kg, po administered every third day for 21 days and measured after 72 hrs post dose by Western blot analysis; assay type: functional, organism-based; conditions: time 576.0 hrs
# [20] = biological target: Dual specificity tyrosine-phosphorylation-regulated kinase 2 (Homo sapiens, UniProt Q92630); experiment: Inhibition of DYRK2 (unknown origin)
# [21] = biological target: Ribosomal protein S6 kinase beta-1 (Homo sapiens, UniProt P23443); experiment: Inhibition of p70S6K (unknown origin)
# [22] = biological target: Macrophage colony-stimulating factor 1 receptor (Homo sapiens, UniProt P07333); experiment: Inhibition of Fms (unknown origin)
# [23] = Antitumor activity against human A375.X1 cells harboring BRAF V600E/CDKN2A E61 mutant xenografted in mouse assessed as tumor growth inhibition at 10 mg/kg, po; assay type: functional; conditions: A375.X1, read-out: TGI
# Method in brief: (§3)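 Single-agent dose ranging in human tumor xenograft mice at 2.5, 5 or 10 mg/kg oral. Tumor volume was measured by caliper as (L×W×W)/2. %TGI = 100×[1 − AUC(treatment/d)/AUC(vehicle/d)] from the fitted growth curve per dose group, relative to vehicle.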
# [24] = Antitumor activity against human A375.X1 cells xenografted in mouse assessed as tumor growth inhibition at 3 mg/kg, po administered once a day for 21 days; assay type: functional; conditions: A375.X1, 504 h, read-out: TGI, time 21 day; method in brief: as §1
# [25] = test system: Calu-6; experiment: Antitumor activity against human Calu-6 cells harboring KRAS Q61K and TP53 R196 mutant xenografted in mouse assessed as tumor growth inhibition at 2.5 mg/kg, po; assay type: functional; conditions: read-out: TGI; method in brief: as §3
# [26] = test system: 888-mel; experiment: Upregulation of Bim level in human 888-mel cells preincubated with compound for 24 hrs followed by compound washout and measured after 2 hrs by immunoblotting analysis; assay type: functional, cell-based
# [27] = test system: 888-mel; experiment: Inhibition of S6 phosphorylation in human 888-mel cells incubated for 24 hrs in presence of 4-(2-(1H-indazol-4-yl)-6-((4-(methylsulfonyl)piperazin-1-yl)methyl)thieno[3,2-d]pyrimidin-4-yl)morpholine by immunoblotting analysis; assay type: cell-based
# [28] = biological target: Tyrosine-protein kinase JAK2 (Homo sapiens, UniProt O60674); experiment: Inhibition of JAK2 (unknown origin)
# Sequence of Tyrosine-protein kinase JAK2 (O60674 whole entry): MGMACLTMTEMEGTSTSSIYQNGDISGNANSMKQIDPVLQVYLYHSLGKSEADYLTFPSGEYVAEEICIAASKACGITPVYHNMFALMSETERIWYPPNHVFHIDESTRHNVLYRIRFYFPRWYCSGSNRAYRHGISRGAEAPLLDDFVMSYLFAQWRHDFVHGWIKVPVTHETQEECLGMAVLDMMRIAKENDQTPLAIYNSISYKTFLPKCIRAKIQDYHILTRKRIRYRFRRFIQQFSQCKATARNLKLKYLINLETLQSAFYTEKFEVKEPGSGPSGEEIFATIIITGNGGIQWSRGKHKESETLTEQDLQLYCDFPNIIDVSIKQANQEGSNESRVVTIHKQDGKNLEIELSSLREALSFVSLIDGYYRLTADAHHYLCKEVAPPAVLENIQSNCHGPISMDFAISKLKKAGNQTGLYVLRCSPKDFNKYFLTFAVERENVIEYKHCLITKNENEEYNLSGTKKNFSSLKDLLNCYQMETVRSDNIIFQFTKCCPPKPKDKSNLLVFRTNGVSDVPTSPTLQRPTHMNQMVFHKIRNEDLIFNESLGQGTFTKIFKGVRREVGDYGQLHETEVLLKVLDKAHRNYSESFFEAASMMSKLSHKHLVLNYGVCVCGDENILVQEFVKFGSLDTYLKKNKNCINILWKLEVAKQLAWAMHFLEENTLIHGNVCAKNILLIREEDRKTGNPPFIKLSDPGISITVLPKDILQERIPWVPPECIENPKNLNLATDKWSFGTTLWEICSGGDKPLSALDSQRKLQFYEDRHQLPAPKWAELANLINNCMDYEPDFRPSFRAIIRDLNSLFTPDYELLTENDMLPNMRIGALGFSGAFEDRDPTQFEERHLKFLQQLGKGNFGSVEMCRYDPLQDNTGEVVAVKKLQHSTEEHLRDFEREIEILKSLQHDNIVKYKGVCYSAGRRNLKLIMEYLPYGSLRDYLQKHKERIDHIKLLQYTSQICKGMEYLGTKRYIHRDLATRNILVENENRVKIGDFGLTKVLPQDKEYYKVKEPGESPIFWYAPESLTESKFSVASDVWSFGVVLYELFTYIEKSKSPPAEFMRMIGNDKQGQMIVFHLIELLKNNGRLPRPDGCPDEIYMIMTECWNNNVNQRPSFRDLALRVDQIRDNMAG
structure (smiles),measurement,setting,value
O=C(c1ccc(F)c(F)c1Nc1ccc(I)cc1F)N1CC(O)([C@@H]2CCCCN2)C1 [COBIMETINIB],inhibition in vivo at 20 mg/kg,[1],34%
same,Activity,[2],60%
same,IC50,[3],> 10 µM
same,Activity,[4],60%
same,Activity,[5],Active
same,inhibition in vivo at 3 mg/kg,[6],88%
same,IC50,[7],> 10 µM
same,IC50,[8],> 10 µM
same,IC50,[9],> 10 µM
same,inhibition in vivo at 5 mg/kg,[10],75%
same,inhibition,[11],Active
same,IC50,[12],> 10 µM
same,Activity,[13],Active
same,IC50,[14],> 10 µM
same,IC50,[15],> 10 µM
same,inhibition in vivo at 5 mg/kg,[16],59%
same,inhibition in vivo at 6 mg/kg,[17],44%
same,IC50,[18],> 10 µM
same,Activity,[19],Active
same,IC50,[20],> 10 µM
same,IC50,[21],> 10 µM
same,IC50,[22],> 10 µM
same,inhibition in vivo at 10 mg/kg,[23],104%
same,inhibition in vivo at 3 mg/kg,[24],87%
same,inhibition in vivo at 2.5 mg/kg,[25],27.5%
same,Activity,[26],Active
same,inhibition,[27],Active
same,IC50,[28],> 10 µM
